Measured values gathered from unrelated publications.
Compare with care: the assays were run in different laboratories.
Target: Ephrin type-A receptor 3 (EPHA3, Homo sapiens, UniProt P29320)
Residues used in one study (P29320 1-983): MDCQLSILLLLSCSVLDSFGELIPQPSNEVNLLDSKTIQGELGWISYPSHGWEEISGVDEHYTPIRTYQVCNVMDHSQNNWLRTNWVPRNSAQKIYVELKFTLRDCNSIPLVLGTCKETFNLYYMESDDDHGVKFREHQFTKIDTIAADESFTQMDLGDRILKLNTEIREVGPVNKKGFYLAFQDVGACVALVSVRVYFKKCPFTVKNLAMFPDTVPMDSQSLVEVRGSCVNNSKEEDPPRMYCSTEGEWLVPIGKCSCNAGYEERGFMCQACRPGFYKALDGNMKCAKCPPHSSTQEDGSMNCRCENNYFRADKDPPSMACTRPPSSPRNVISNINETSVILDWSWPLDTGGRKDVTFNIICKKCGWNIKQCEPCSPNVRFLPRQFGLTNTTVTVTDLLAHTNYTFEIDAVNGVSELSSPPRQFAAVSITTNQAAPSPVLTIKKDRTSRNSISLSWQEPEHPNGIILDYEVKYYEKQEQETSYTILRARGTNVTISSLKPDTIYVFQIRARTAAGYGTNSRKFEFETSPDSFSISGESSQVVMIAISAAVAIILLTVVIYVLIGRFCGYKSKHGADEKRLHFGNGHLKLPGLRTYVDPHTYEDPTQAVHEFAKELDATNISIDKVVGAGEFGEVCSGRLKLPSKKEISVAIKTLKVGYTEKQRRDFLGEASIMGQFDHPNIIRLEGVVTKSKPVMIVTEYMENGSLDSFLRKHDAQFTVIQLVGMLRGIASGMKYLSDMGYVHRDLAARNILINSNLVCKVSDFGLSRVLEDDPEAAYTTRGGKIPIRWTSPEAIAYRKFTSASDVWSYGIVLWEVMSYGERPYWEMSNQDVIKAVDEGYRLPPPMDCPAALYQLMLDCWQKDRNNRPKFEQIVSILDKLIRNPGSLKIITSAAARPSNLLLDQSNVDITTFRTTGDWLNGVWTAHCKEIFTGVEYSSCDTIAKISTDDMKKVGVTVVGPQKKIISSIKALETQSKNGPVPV

`N#CCCc1ccc2c(c1)-c1[nH]c3ccc([N+](=O)[O-])cc3c1CC(=O)N2` has a remaining signal of 93.9% (cell-free assay; 0.5 µM).
With `Cc1ccc(C(=O)NCc2ccsc2)cc1C#Cc1cn(C(C)C)c2ncnc(N)c12` the activity vs control was 45% (enzyme activity, inhibitor; 1 µM).
The activity vs control of `Cc1cc(NC(=O)c2cccc3cc(-c4cccc5[nH]nc(N)c45)ccc23)ccc1F` is reported as 103% (enzyme activity, inhibitor; 0.1 µM).
For `O=C(O)[C@@H]1[C@@H](Cn2nnc3ccccc3c2=O)CC[C@H]1C(=O)c1ccc(OCCC2CCOCC2)cc1`, the remaining binding was 100% (cell-free assay, competition with immobilised ligand; 1 µM).
`Cc1ccc(Nc2nccc(N(C)c3ccc4c(C)n(C)nc4c3)n2)cc1S(N)(=O)=O` has an inhibition of 2% (enzyme activity, inhibitor; 0.3 µM).
`COc1cc2ncnc(Nc3ccc(F)c(Cl)c3)c2cc1OCCCN1CCOCC1` gave a remaining signal of 94.4% (cell-free assay; 0.5 µM).
The remaining binding of `Cc1noc([C@H]2C[C@@H](c3ccc(C(F)(F)F)cc3)CN(C(=O)N3CCS(=O)(=O)C3)C2)n1` is reported as 100% (cell-free assay, competition with immobilised ligand; 1 µM).
The remaining activity of `CC(C)(O)[C@H]1CC[C@H](Nc2ccc3ncc(-c4cccc(C(F)(F)F)c4)n3n2)CC1` is reported as 107% (enzyme activity, inhibitor; 1 µM).
The remaining binding of `CCOCCn1cc(C(=O)Nc2ccc(-n3nc(-c4cccnc4)cc3C(F)(F)F)cn2)ccc1=O` is reported as 99% (cell-free assay, competition with immobilised ligand; 1 µM).
`Cc1ccc(C(=O)Nc2ccc(CN3CCN(C)CC3)c(C(F)(F)F)c2)cc1C#Cc1cnc2cccnn12` has a remaining signal of 7.3% (cell-free assay; 23.5 nM).
`CNC(=O)c1cc(Oc2ccc(NC(=O)Nc3ccc(Cl)c(C(F)(F)F)c3)cc2)ccn1` has an inhibition of 11% (enzyme activity, inhibitor; 0.3 µM).
The inhibition of `CC/C(=N\NC(=O)NCc1cccc(O)c1)c1ccc(O)c(C)c1O` is reported as 0.6% (enzyme activity, inhibitor; 0.1 µM).
The inhibition of `CNC(=O)c1cc2c(Oc3ccc(NC(=O)C4(C(=O)Nc5ccc(F)cc5)CC4)cc3)ccnc2cc1OC` is reported as 95% (enzyme activity, inhibitor, radiometric; 1 µM).
With `C#Cc1cccc(Nc2ncnc3cc(OCCOC)c(OCCOC)cc23)c1` the remaining signal was 93.2% (cell-free assay; 0.5 µM).
`CCc1ccccc1C(=O)Nc1n[nH]c2c(C)c(F)c(C3C(C#N)=C(C)N(C)C(C)=C3C#N)cc12` has a remaining binding of 100% (cell-free assay, competition with immobilised ligand; 1 µM).
`CCN(CC)c1ccc(C2=NNC(=O)CC2C)cc1[N+](=O)[O-]` (centres unmarked) has a remaining activity of 100% (enzyme activity, inhibitor; 10 µM).
`CCOC(=O)c1cc2cc(-c3cc(C(=O)NCc4ccc(C(=O)O)cc4)nn3C)ccc2[nH]1` gave a remaining binding of 100% (cell-free assay, competition with immobilised ligand; 0.1 µM).
`CSc1nc(C)c(-c2ccnc(Nc3ccc(N4CCOCC4)cc3)c2)[nH]1` gave an inhibition of -6.3% (cell-free assay, inhibitor; 10 µM).
The remaining activity of `CC(C)(C)c1nc2c(s1)c1nc(N)ncc1c1ccc(NS(=O)(=O)c3c(F)cccc3F)c(F)c12` is reported as 92% (enzyme activity, inhibitor, radiometric; 1 µM).
`CCCCN(CCCC)C(=O)CN1C[C@@H](c2cc(OC)c3c(c2)OCO3)[C@H](C(=O)O)[C@H]1CC(C)(C)CCC` has a remaining binding of 95.3% (cell-free assay, competition with immobilised ligand; 1 µM).
The inhibition of `CN(C)C1CCN(CC#Cc2nn(C3CCCC3)c3nc(NCc4ccccc4)ncc23)C1` (centres unmarked) is reported as -9% (enzyme activity, inhibitor, FRET; 1 µM).
`O=C1Nc2ccc(Cl)cc2C1=Cc1cc(Cl)c(O)c(Cl)c1` gave a remaining signal of 82.5% (cell-free assay; 0.5 µM).
`CO[C@@H](C)c1c(Nc2ccc([C@@H](N(C)C(=O)C3CCS(=O)(=O)CC3)C(F)(F)F)cc2)cnc2cc(Cl)nn12` has a remaining binding of 90% (cell-free assay, competition with immobilised ligand; 1 µM).
